# Screening data deposited in PubChem BioAssay by Broad Institute.
# FN deposition inh: fibronectin deposition inhibition; AH1F fibroblasts, Alexa488-fibronectin deposition fluorescence, overnight; inhibition, % at 12.6 µM; actives 0.086% (n = 350,000); AID 743247;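 active = mean inhibition across replicates of 30% or more, regardless of how many single replicates reach that level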;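 also: positive control wells lacked labelled fibronectin entirely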
#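 Schedule: 1 h cell adhesion before compound, then overnight fibronectin incubation; test system: AH1F fibroblast monolayer depositing Alexa488-labelled fibronectin into matrix; quantity: 10000 AH1F cells per well; probe or stimulus: fluorescent fibronectin at 24 nM final; signal: fluorescence, ex 485 nm, em 525 nm; evaluation: percent inhibition as loss of matrix-bound fibronectin fluorescence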
# PAX8 reporter: inhibitors of PAX8 transcriptional activity in RMG-I cells; RMG-I TPO-luciferase reporter, SteadyGlo, 24 h; AID 652154; actives 1.2% (n = 360,000); inhibition, % at 12.6 µM;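 active = mean replicate inhibition at least 60% with every replicate also reaching 60%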;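 also: luciferase light reporting Pax8 driven TPO promoter activity; plate controls were median of neutral control wells for no effect and mitoxantrone controls for full effect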
# RAD54 branch: blocks human RAD54 Holliday junction branch migration; AID 602329; actives 0.14% (n = 360,000); Q92698; inhibition, % at 10.4 µM; FAM/BHQ fluorescence;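 active = mean normalized replicate activity at least 40 and at least half of replicates scoring 40 or more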;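 also: 0% = median of neutral control wells and 100% = median of positive control wells; inhibitors cause a drop in the FAM fluorescence signal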
# Target sequence (Q92698 whole entry, looked up): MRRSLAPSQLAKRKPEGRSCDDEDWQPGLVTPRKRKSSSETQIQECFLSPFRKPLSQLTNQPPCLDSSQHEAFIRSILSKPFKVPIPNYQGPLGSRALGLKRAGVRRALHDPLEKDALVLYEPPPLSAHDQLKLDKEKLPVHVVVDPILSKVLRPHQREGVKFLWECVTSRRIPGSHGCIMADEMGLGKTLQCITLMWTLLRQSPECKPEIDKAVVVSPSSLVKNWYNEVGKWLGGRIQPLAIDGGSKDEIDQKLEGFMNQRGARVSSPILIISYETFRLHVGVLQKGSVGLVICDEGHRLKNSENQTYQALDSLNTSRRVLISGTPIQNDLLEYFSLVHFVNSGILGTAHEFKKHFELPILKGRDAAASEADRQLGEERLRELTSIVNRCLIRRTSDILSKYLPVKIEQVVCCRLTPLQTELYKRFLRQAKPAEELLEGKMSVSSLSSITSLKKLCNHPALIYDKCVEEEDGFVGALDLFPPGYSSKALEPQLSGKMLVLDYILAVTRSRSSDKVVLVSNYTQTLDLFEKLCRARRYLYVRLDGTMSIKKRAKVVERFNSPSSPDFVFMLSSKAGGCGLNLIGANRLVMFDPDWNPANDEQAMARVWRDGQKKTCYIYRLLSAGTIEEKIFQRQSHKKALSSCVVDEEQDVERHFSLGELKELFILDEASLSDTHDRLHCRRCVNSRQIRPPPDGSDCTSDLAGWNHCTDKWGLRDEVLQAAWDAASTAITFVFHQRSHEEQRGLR
# RAD52 anneal inh: blocks human RAD52 DNA annealing; P43351; recombinant RAD52 DNA annealing, FRET fluorescence; inhibition, % at 18.7 µM; actives 0.46% (n = 360,000); AID 651710;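 active = every replicate showing at least 50% inhibition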
# Starred values were filed as active, the others as inactive; i = inactive; . = no result shown; ! = not confirmed by another sample. Rows were chosen to be rich in hits. Some 1.3% of all compounds tested hit in one or more screens of this group.
SMILES,FN deposition inh,PAX8 reporter,RAD54 branch,RAD52 anneal inh
CC=Cc1ccc2n(c1=O)C[C@@H]1[C@@H](CO)[C@H](C(=O)NCc3ccc4c(c3)OCO4)[C@H]2N1C(=O)C1CC1 (mixture of isomers),.,-2.7,3.2,54.7*
CNC[C@H]1Oc2c(NC(=O)c3nc4ccccc4s3)cccc2C(=O)N([C@H](C)CO)C[C@@H]1C,2.5,61.2*,.,.
Cc1ccc(S(=O)(=O)Nc2ccc3c(c2)C(=O)N([C@H](C)CO)C[C@H](C)[C@H](CN(C)C(=O)c2ccccc2)OCCCC[C@H](C)O3)cc1,3.5,96.0*,0.2,24.9
CS(=O)(=O)N1C[C@@H](O)COC[C@H]2O[C@@H](CC(=O)NC3Cc4ccccc4C3)CC[C@@H]21,-1.7,-7.5,-2.9,1.7
CCCCCCCCCCOC(=O)Cn1c(COc2ccc(OC)cc2)[n+](C)c2ccccc21,.,.,58.4*!,.
O=C(Nc1cccc([N+](=O)[O-])c1)c1cc2ccccc2cc1O,-5.4,77.6*,3.1,-13.6
Cc1ccc(S(=O)(=O)Nc2ccc3c(c2)CC(=O)N([C@@H](C)CO)C[C@@H](C)[C@@H](CN(C)Cc2ccc(C(F)(F)F)cc2)O3)cc1,.,62.0*,.,.
O=C(Nc1ccc(F)cc1)N1C[C@@H]2N[C@H](C1)C2c1ccc(/C=C/c2ccccc2)cc1 (some centres undefined),-2.5,105.2*!,.,.
Cc1nnc(SCC(=O)Nc2cc(C(N)=O)cc(C(N)=O)c2)n1-c1ccccc1,-1.3,14.5,-3.7,-6.0
CCOc1ccc2nc(N/C(N)=N/C(=S)Nc3ccc(C)c(C)c3)nc(C)c2c1,6.7,131.7*,.,32.8
Nc1nc(Sc2ccc([N+](=O)[O-])c3nonc23)c2[nH]cnc2n1,5.2,96.5*,.,-65.4
Cc1ccc(-c2ccc3c(c2)O[C@@H](CN(C)C(=O)CN(C)C)[C@H](C)CN([C@H](C)CO)S3(=O)=O)cc1,.,.,6.9,17.8
CN(C)c1ccc(C(=O)OCC(=O)NCCCc2ccccc2)cc1,-8.0,10.7,-6.8,-9.1
O=[N+]([O-])c1ccccc1S(=O)(=O)N(CC(O)CN1CCCCC1)c1ccccc1 (centres undefined),0.5,-14.3,-2.9,-6.6
COc1ccc(S(=O)(=O)N2CCCCCC2)cc1NC(=O)c1ccccc1F,-8.1,-4.9,-2.7,-16.5
Cc1cc(O)c(C(C)C)cc1C1(c2cc(C(C)C)c(O)cc2C)OC(=O)c2ccccc21,1.9,89.0*,14.9,3.0
COc1cccc(-c2ccc(C3[C@@H]4CN(S(=O)(=O)c5ccccc5)C[C@H]3N4)cc2)c1 (some centres undefined),5.4,8.9,.,46.7
O=C(/C=C/c1ccc([N+](=O)[O-])cc1)NCCOc1ccc(F)cc1,.,8.8,.,12.8
O=C(CCS(=O)(=O)c1ccccc1)Nc1nc(-c2ccccn2)cs1,2.6,73.2*,2.6,-17.6
Cn1c(=O)c2c(ncn2C)n(C)c1=O,-0.6,5.7,2.4,-7.0
C[C@@H]1CCCCO[C@H](CN(C)Cc2ccc3c(c2)OCO3)[C@H](C)CN([C@H](C)CO)C(=O)c2cc(NS(=O)(=O)c3ccc(Cl)cc3)ccc2O1,-3.9,18.3,-0.5,40.6
CCN1C(=O)[C@@H]2[C@@H](c3ccc(-c4ccc(Cl)c(Cl)c4)c(OC)c3)N3CCC[C@@]3(C(=O)OC)[C@@H]2C1=O,24.8,70.1*,-1.2,-99.3
Cc1ccc(-c2ccc([C@H]3[C@H](CO)N4CCCCN(S(=O)(=O)c5cccc(C)c5)C[C@@H]34)cc2)cc1,.,87.2*,1.6,50.4*
CCOc1ccccc1NC(=O)Cc1c(F)cccc1Cl,-1.1,-20.0,-10.9,-9.4
Cc1cc(C(=O)CSc2nnc3ccccn23)c(C)n1-c1ccccc1,0.7,81.0*,.,.
SMILES,FN deposition inh,PAX8 reporter,RAD54 branch,RAD52 anneal inh
CC1CN(CC(O)COC(c2ccccc2)c2ccccc2)CC(C)O1 (centres undefined),1.8,120.4*,0.9,-2.5
C[C@@H]1CCCCO[C@H](CN(C)S(=O)(=O)c2ccc(Cl)cc2)[C@@H](C)CN([C@@H](C)CO)C(=O)c2cc(NS(=O)(=O)c3ccc(F)cc3)ccc2O1,-0.2,75.1*,6.7,-14.8
C=CCC[C@@H](Cc1ccc(F)cc1)C(=O)OC[C@@H](Cc1c[nH]c2ccccc12)NC(=O)[C@@H](CC=C)CC(=O)N(CCO)Cc1ccccc1,.,66.6*,-3.8,-4.7
Cc1ccc(S(=O)(=O)NCCC(=O)NC2CCCCCC2)cc1C,4.9,14.7,4.2,-3.6
Cc1ccc(S(=O)(=O)N2C[C@H](O)COC[C@H]3O[C@@H](CC(=O)NCC4CCCCC4)CC[C@@H]32)cc1,-4.8,19.7,-9.6,33.8
Cc1ccc(S(=O)(=O)c2nc(S(=O)(=O)c3ccccc3)sc2N2CCN(C)CC2)cc1,-4.3,88.0*,0.5,-6.6
C[C@@H]1CCCCO[C@@H](CN(C)Cc2ccc(C(F)(F)F)cc2)[C@H](C)CN([C@@H](C)CO)C(=O)c2cc(NC(=O)Nc3ccc(C(F)(F)F)cc3)ccc2O1,-1.8,36.7,-6.5,.
C[C@@H]1CN([C@H](C)CO)S(=O)(=O)c2ccc(C#Cc3ccccc3)cc2O[C@@H]1CN(C)C(=O)CN(C)C,-1.7,-7.6,16.6,67.8*
C#CCOCCOCCOCCNc1nc(N2CCN(C(=O)[C@H](CCCCN)n3cc(CN)nn3)CC2)nc(N2CCN(C(=O)[C@H](CCCCN)n3cc([C@@H](N)CC(N)=O)nn3)CC2)n1,5.4,3.8,-35.7,44.0
COc1ccc(NC(=O)Nc2ccc3c(c2)CC(=O)N([C@H](C)CO)C[C@@H](C)[C@@H](CN(C)Cc2ccc(Oc4ccccc4)cc2)O3)cc1,.,102.5*,4.4,27.5
N#C/C(=N\Nc1cccc([N+](=O)[O-])c1)C(=O)c1ccc(Br)cc1,-3.5,90.6*,0.0,-11.1
O=C(O)c1ccc(N/N=C/c2ccc3c(c2)OCO3)cc1,4.2,88.1*,.,-6.2
O=C(NC1=C(Nc2ccc(Cl)cc2)C(=O)c2ccccc2C1=O)c1ccccc1,-8.9,46.9,.,10.7
CCc1cccc2c(C(=O)CN3C(=O)NC4(CCCCCC4)C3=O)c[nH]c12,17.2,81.8*,-2.0,-23.2
COc1cccc(-c2ccc3c(c2)[C@@H]2[C@@H](CCN2C(=O)NC2CCCCC2)[C@@H](CO)N3C)c1,-2.6,37.5,.,-1.4
CC(=O)[C@@]1(O)Cc2c(O)c3c(c(O)c2[C@H](O[C@H]2C[C@H](N)[C@H](O)[C@H](C)O2)C1)C(=O)c1ccccc1C3=O,-66.7,104.2*,-492.4,i
COc1ccccc1NC(=O)c1cc(OC)c(OC)cc1[N+](=O)[O-],1.4,-14.2,-2.1,-0.1
COc1ccc2c3c(n(C)c2c1)[C@@H](CO)N(C(=O)Nc1ccc(F)cc1)CC31CN(Cc2ccccc2F)C1,-0.1,.,.,-34.3
COc1ccc(-c2cnc3c(NC(C)=O)cc(-c4cccc(C(=O)NCCO)c4)cn23)cc1OC,-7.4,3.1,5.5,-0.4
